Rows were chosen to be rich in hits. Some 4.2% of all compounds tested hit in one or more screens of this group.
SKKanGAS inh: S. pyogenes SKKanGAS growth inhibitors in kanamycin, primary screen, streptokinase expression inhibitor project, SKKanGAS strain, BacTiter-Glo luminescence | 6 h | inhibition, % at 7.5 µM | actives 1.3% (n = 300,000) | AID 1662, 2009;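 active = mean replicate score, as percent of positive control median, at least 50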;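 also: strain carries kanamycin resistance gene driven by streptokinase promoter and grows in 40 µg/ml kanamycin; loss of luminescence reflects streptokinase promoter inhibition or plain growth inhibition; 0% = median of DMSO wells and 100% = positive control at its reference dose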
Rad51 HR inh: human RAD51 strand exchange inhibitors, primary screen, biochemical, fluorescence. hRad51 DNA strand exchange, fluorescence dequenching. inhibition, % at 10 µM. actives 0.085% (n = 200,000). AID 1385, 2008;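 active = inhibition above 40% at the single screening dose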;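 also: 0% = DMSO control wells and 100% = blanks with heterologous ssDNA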
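Test system: preformed human Rad51 ssDNA filaments. Compound dosing: single dose, 10 µM final compound. Incubation: filaments 15 min 37 °C, then compound 30 min. Technique: FRET fluorescence dequenching, excitation 485 nm, emission 520 nm. Read-out basis: percent inhibition from fluorescence, normalised to plate control and blank means. Benchmarks: plate controls and plate blanks.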
Autophagy HCS: autophagy modulators in MEF cells, primary screen, imaging, high-content, MEF GFP-LC3; calls only at 10 µM (by protocol); actives 0.98% (n = 190,000); MEF GFP-LC3 puncta imaging; test concentration mostly 10 µM;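 active = percentage of spot-positive cells more than 3 SD above its plate mean, without a fluorescence outlier flag or 80% toxicity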;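 also: spot-positive cell cutoff set from DMSO-treated cells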
WT yeast gro inh: growth inhibition of WT strain, primary screen, mitochondrial fusion inhibitor project, WT and mutant strains, chemical genetic | actives 2.1% (n = 190,000) | inhibition, % at 10 µM | mitochondrial fusion phenotypic screen | AID 1362, 2008; in the data active = inhibition above about 58%; tested in S. cerevisiae
KCC2 mod: KCC2 cotransporter modulators, thallium flux, primary screen, cell-based, HEK293 KCC2, FluoZin-2 fluorescence, MLSMR; Solute carrier family 12 member 5 (Homo sapiens), Q9H2X9; KCC2 cells, thallium flux FluoZin-2 fluorescence; B-score of Tl+ flux slope (higher = more flux/activation; lower = inhibition) at 10 µM; actives 2.2% (n = 190,000); AID 1456, 2008;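 active = thallium flux slope and its plate-corrected score both differing from the plate sample mean at a set confidence after two filtering rounds, in either direction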;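 also: slope of fluorescence scaled to starting intensity during 10 to 20 s after thallium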
Insulin prom up: insulin promoter activators in MIN6 cells, imaging, high-content screening, mouse beta cells | MIN6 insulin promoter-GFP reporter; hits give high values | z-score at 5 µM | actives 0.3% (n = 190,000);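 active = z-score above 3 at 5 µM with at least 500 cells counted in the well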
* marks the source's active call; other numbers are inactive results.

What do the screens show for `Nc1nnc(-c2cc3c(ccc4ccccc43)oc2=O)s1`?
Rad51 HR inh: -105.5; Autophagy HCS: inactive; WT yeast gro inh: 32.5; KCC2 mod: -0.0692; Insulin prom up: 8.81*

What do the screens show for `C=CCn1c(C)cc(C2=NNC(=NCc3ccccc3)SC2)c1C`?
SKKanGAS inh: 2.7; Rad51 HR inh: -2.2; Autophagy HCS: inactive; WT yeast gro inh: 0.7; KCC2 mod: 0.475; Insulin prom up: 0.15

What do the screens show for `COc1ccc(C(=O)C(c2ccccc2)N2CCOCC2)cc1` (centres undefined)?
SKKanGAS inh: 7.8; Rad51 HR inh: -0.7; Autophagy HCS: inactive; WT yeast gro inh: 12.5; Insulin prom up: -0.58

Results for OCCC1CN(Cc2cc3c(cc2Cl)OCO3)CCN1Cc1ccccc1 (centres undefined) ?
SKKanGAS inh: -4.3; Rad51 HR inh: 11.6; Autophagy HCS: inactive; WT yeast gro inh: -1.4; KCC2 mod: 0.106; Insulin prom up: -0.45

What do the screens show for `CCC(C)c1ccc(NC(=S)NC2CCN(Cc3ccccc3)CC2)cc1` (centres undefined)?
SKKanGAS inh: -8.4; Rad51 HR inh: -1.1; Autophagy HCS: inactive; WT yeast gro inh: 74.8*; KCC2 mod: 0.0249; Insulin prom up: -0.31

How did O=C(O)c1ccc(NC(=S)NCc2ccccc2)cc1 do in these assays?
SKKanGAS inh: -2.3

What do the screens show for `O=C(CSc1nnnn1-c1ccccc1)N1CCc2ccccc21`?
SKKanGAS inh: -3.2; Rad51 HR inh: -6.0; Autophagy HCS: inactive; WT yeast gro inh: -1.8; KCC2 mod: -1.27; Insulin prom up: -0.44

Results for CC(Oc1cccc(Cl)c1)C(=O)Nc1ccccc1N1CCCCC1 (centres undefined) ?
SKKanGAS inh: 73.2*

Results for Cc1ccc(Cn2c(SCCN3CCCCC3)nc3c2c(=O)n(C)c(=O)n3C)cc1 ?
SKKanGAS inh: -8.4; Rad51 HR inh: -3.2; Autophagy HCS: inactive; WT yeast gro inh: -17.0; Insulin prom up: 0.5

What do the screens show for `CCOC(=O)c1sc(=NC(=O)COc2ccc(Cl)cc2)n(C)c1C`?
SKKanGAS inh: 5.7; Rad51 HR inh: 2.8; Autophagy HCS: active; WT yeast gro inh: -6.0; KCC2 mod: -0.0927; Insulin prom up: -0.78

Results for O=C(NC(NC(=S)Nc1c(Cl)cccc1Cl)C(Cl)(Cl)Cl)OCc1ccccc1 (centres undefined) ?
SKKanGAS inh: 76.8*; Rad51 HR inh: 4.8; Autophagy HCS: inactive; WT yeast gro inh: 38.3; KCC2 mod: -0.0452; Insulin prom up: -0.04

Results for CCC(Oc1ccccc1)C(=O)Nc1ccccc1N1CCCCC1 (centres undefined) ?
SKKanGAS inh: 61.3*

Results for Cc1ccc(C(=O)Nc2ccccc2Oc2ccccc2)cc1[N+](=O)[O-] ?
SKKanGAS inh: 3.7; Autophagy HCS: inactive; WT yeast gro inh: 60.8*; KCC2 mod: 0.733

Results for CCn1cc(C(=O)N2CCN(c3ccccc3F)CC2)c(=O)c2ccc(C)nc21 ?
SKKanGAS inh: -1.5; Autophagy HCS: inactive; WT yeast gro inh: -4.0; KCC2 mod: -0.643; Insulin prom up: 0.39

How did O=C(NC(Cc1ccccc1)C(=O)O)/C(=C/c1ccc([N+](=O)[O-])cc1)NC(=O)c1ccco1 (centres undefined) do in these assays?
SKKanGAS inh: -6.8

Results for CC(C)C[C@H](NC(=O)c1[nH]cnc1C(=O)Nc1ccc(Cl)cc1)C(=O)OC(C)(C)C ?
SKKanGAS inh: 60.1*; Rad51 HR inh: 4.7; KCC2 mod: -0.563; Insulin prom up: -0.32

Results for O=C(COC(=O)c1n[nH]c2ccccc12)c1cccc(Br)c1 ?
SKKanGAS inh: 39.2

Results for Clc1c2c(nc3ccccc13)CCC2 ?
SKKanGAS inh: 0.4

What do the screens show for `CCN(CC)S(=O)(=O)c1ccc(C(=O)Nc2cc3oc4ccccc4c3cc2OC)cc1`?
SKKanGAS inh: -1.2; Rad51 HR inh: 3.1; Autophagy HCS: active; WT yeast gro inh: -12.9; KCC2 mod: -0.426; Insulin prom up: -0.61

What do the screens show for `c1ccc(Cn2c(SCc3cn4cccnc4n3)nnc2-c2ccco2)cc1`?
SKKanGAS inh: 0.2; Rad51 HR inh: -5.1; Autophagy HCS: inactive; WT yeast gro inh: 75.9*; Insulin prom up: -0.23

Results for CC(/C=N/n1c(COc2ccccc2)n[nH]c1=S)=C\c1ccccc1 ?
SKKanGAS inh: 13.7; Rad51 HR inh: -0.2; Autophagy HCS: inactive; WT yeast gro inh: 75.0*; KCC2 mod: 7.76*; Insulin prom up: 0.26

Results for Cn1cc(C(=O)c2ccc(Cl)cc2Cl)cc1C(=O)N/N=C(\N)COc1cccc(C(F)(F)F)c1 ?
SKKanGAS inh: 58.8*; Rad51 HR inh: -8.3; Autophagy HCS: inactive; WT yeast gro inh: -0.5; KCC2 mod: 0.324; Insulin prom up: 0.1

How did N#Cc1ccc(-c2cccnc2)nc1SCC(=O)c1ccccc1 do in these assays?
SKKanGAS inh: -1.1; Rad51 HR inh: -164.2; KCC2 mod: -2.06; Insulin prom up: 2.09

Results for CCCCc1ccc(/C=C2\C(=O)c3ccccc3C(O)=C2C(=O)OCC)cc1 ?
SKKanGAS inh: 109.0*; Rad51 HR inh: 1.8; Autophagy HCS: inactive; WT yeast gro inh: 72.3*; Insulin prom up: -1.3

Results for COc1ccc(OCc2cc(C(=O)N3C[C@H]4CC[C@H]3C4)no2)c(Cl)c1 ?
SKKanGAS inh: -0.1

How did CC(C)C[C@H](NC(=O)c1nc[nH]c1C(=O)N[C@@H](CC(C)C)C(=O)OC(C)(C)C)C(=O)OC(C)(C)C do in these assays?
SKKanGAS inh: 87.2*; Rad51 HR inh: -2.4; KCC2 mod: 0.976; Insulin prom up: -0.7

How did O=C(CSc1nnc(NC(=O)c2c(F)cccc2F)s1)NC1CCCCC1 do in these assays?
SKKanGAS inh: 0.4

Results for O=C(NCc1ccccc1)c1cccc(COc2cc(Cl)ccc2Cl)c1 ?
SKKanGAS inh: -9.9; Rad51 HR inh: -1.7; Autophagy HCS: inactive; WT yeast gro inh: -12.9; KCC2 mod: -0.0836; Insulin prom up: -0.63

Results for Cc1ccc(-c2nc3c(c(SCC(=O)N4CCOCC4)n2)COC(C)(C)C3)cc1 ?
SKKanGAS inh: 6.7
